A short description of assay [1]: (§1) Fractional inhibitory concentration (FIC) tested against Peruvian PC49 cells, isolate from South America. It is filed as functional, Plasmodium falciparum. In short, it runs like this: (§2)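 Parasite growth read by [3H]hypoxanthine incorporation in erythrocytes at 0.2% parasitemia and 1% hematocrit. Medium: folate- and PABA-free RPMI-1640 with 10% heat-inactivated human plasma or Albumax. Cultures were kept at 37 °C under 5% CO2/5% O2/90% N2, with label added at 42 h and 66 h total incubation. Counts were taken after freeze-thaw harvest, IC50 came from nonlinear logistic fits, and FIC index was derived from isobologram.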

For assay [2], the system named is Plasmodium falciparum. Put plainly: Fractional inhibitory concentration (FIC) tested against TM91C235 isolate. Format: functional. A digest of the protocol:
as §2

Assay [3] concerns Plasmodium falciparum. Kind of assay: Fractional inhibitory concentration (FIC) against Plasmodium falciparum W2 of equimolar (1:1) combination dose with chloroquine. It is filed as functional. In short, it runs like this: as §2
Assay [4] in a line: (§3) Fractional inhibitory concentration (FIC) tested against RCS cells, isolate from Brazil. It is filed as functional, Plasmodium falciparum. In short, it runs like this:
as §2

The subject of assay [5] is Plasmodium falciparum. Kind of assay: In vitro anti-MDR effect in chloroquine and mefloquine resistant TM91C235 cell lines at 5000 ng/ml concentration. Format: functional. In short, it runs like this: (§4)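 TM91C235 P. falciparum in erythrocytes at 0.2% parasitemia and 1% hematocrit, in folate- and PABA-free RPMI-1640 with 10% heat-inactivated human plasma or Albumax. Incubated 66 h at 37 °C under 5% CO2/5% O2/90% N2, with 3H-hypoxanthine added at 42 h. Cells lysed by freezing at -70 °C and harvested; inhibition of isotope incorporation read by scintillation counting.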

Assay [6] has as its system Plasmodium falciparum. Put plainly: In vitro anti-MDR effect in chloroquine and mefloquine resistant TM91C235 cell lines at 50 ng/ml concentration. Format: functional. In short, it runs like this:
as §4

For assay [7], the system named is Plasmodium falciparum. Put plainly: In vitro anti-MDR effect in mefloquine resistant TM91C235 cell lines at 500 ng/ml concentration in the presence of 5 ng/mL mefloquine. Format: functional. In short, it runs like this: (§5)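 Mefloquine was held at 5 ng/mL, combined with test agent. Parasites (TM91C235) were in erythrocytes at 0.2% parasitemia and 1% hematocrit, in folate/PABA-free RPMI-1640 with human plasma or Albumax. Incubation was 66 h at 37 °C in 5% CO2/5% O2/90% N2, with 3H-hypoxanthine added for the last 24 h. Incorporation was counted after freeze-lysis and harvesting.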

Assay [8] deals with Plasmodium falciparum. Put plainly: In vitro anti-MDR effect in chloroquine resistant TM91C235 cell lines at 50 ng/ml concentration in the presence of 10 ng/mL chloroquine. It is filed as functional. A digest of the protocol: (§6)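 Test agent was combined with chloroquine at 10 ng/mL. TM91C235 was cultured in erythrocytes at 0.2% parasitemia and 1% hematocrit, in folate- and PABA-free RPMI-1640, for 66 h at 37 °C under 5% CO2/5% O2/90% N2. 3H-hypoxanthine was added at 42 h, and cell suppression was taken from scintillation counts of harvested lysates.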

Assay [9] deals with Plasmodium falciparum. Kind of assay: In vitro anti-MDR effect in mefloquine resistant TM91C235 cell lines at 50 ng/ml concentration in the presence of 5 ng/mL mefloquine. Format: functional. A digest of the protocol: as §5
Assay [10] has as its system Plasmodium falciparum. Put plainly: In vitro anti-MDR effect in mefloquine resistant TM91C235 cell lines at 5000 ng/ml concentration in the presence of 5 ng/mL mefloquine. Format: functional. In short, it runs like this: as §5
In assay [11] the test system is Plasmodium falciparum. Kind of assay: In vitro anti-MDR effect in chloroquine resistant TM91C235 cell lines at 500 ng/ml concentration in the presence of 10 ng/mL chloroquine. Format: functional. A digest of the protocol: as §6
Assay [12] concerns Plasmodium falciparum. Kind of assay: In vitro anti-MDR effect in chloroquine resistant TM91C235 cell lines at 5000 ng/ml concentration in the presence of 10 ng/mL chloroquine. Format: functional. A digest of the protocol: as §6
The subject of assay [13] is Plasmodium falciparum. Put plainly: In vitro anti-MDR effect in chloroquine and mefloquine resistant TM91C235 cell lines at 500 ng/ml concentration. It is filed as functional. A digest of the protocol:
as §4

In assay [14] the test system is Plasmodium falciparum. Put plainly: Fractional inhibitory concentration (FIC) tested against TM91C235 cells, isolate from South east Asia. Format: functional. A digest of the protocol:
as §2

The test system of assay [15] is Plasmodium falciparum. Kind of assay: Fractional inhibitory concentration (FIC) against Plasmodium falciparum W2 at equimolar (1:1) combination dose with chloroquine. Format: functional. In short, it runs like this:
as §2

A short description of assay [16]: as §3. It is filed as functional. A digest of the protocol:
as §2

Assay [17] is described as follows: as §1. Format: functional. A digest of the protocol: as §2

Each structure is given as a SMILES string.

Consider `c1ccc2c(c1)Sc1ccccc1N2CCCCN1CCOCC1`, for which the FIC in assay [1] is 0.81; in the assay with Plasmodium falciparum [2], 0.32; in the assay on Plasmodium falciparum [3] it was 0.39; in assay [4], 0.37.

Regarding `CCN(CC)CCCCCCN1c2ccccc2CCc2ccccc21`, the FIC in the assay on Plasmodium falciparum [2] is recorded as 0.59; in the assay with Plasmodium falciparum [3], 0.48; in assay [4], 0.72.

Turning to `CN(CCCCN1c2ccccc2Sc2ccccc21)Cc1ccccc1`, the Suppression with Plasmodium falciparum [5] is given as 35%; with Plasmodium falciparum [6] it was 13%; in the assay on Plasmodium falciparum [7], 0%; in the assay with Plasmodium falciparum [8] it was 14%; with Plasmodium falciparum [9], 0%; in the assay on Plasmodium falciparum [10] it was 13%. For the same compound, the Suppression is on record as 27% in the assay on Plasmodium falciparum [11], 62% with Plasmodium falciparum [12] and 18% with Plasmodium falciparum [13].

`CN(CCCCN1c2ccccc2CCc2ccccc21)Cc1ccccc1`: the Suppression is 60% with Plasmodium falciparum [5]; 30% in the assay with Plasmodium falciparum [6]; 22% in the assay on Plasmodium falciparum [7]; 10% in the assay with Plasmodium falciparum [8]; 20% with Plasmodium falciparum [9]; 41% in the assay with Plasmodium falciparum [10]. Also, the Suppression in the assay on Plasmodium falciparum [11] came to 20%; in the assay on Plasmodium falciparum [12] it was 33%; in the assay on Plasmodium falciparum [13] it was 32%.

Consider `CN(C)CCCCN1c2ccccc2CCc2ccccc21`, for which the Suppression in the assay with Plasmodium falciparum [5] amounted to 96%; in the assay with Plasmodium falciparum [6] it was 59%; in the assay with Plasmodium falciparum [7] it was 70%; with Plasmodium falciparum [8], 99%; in the assay on Plasmodium falciparum [9], 43%; with Plasmodium falciparum [10], 95%. The Suppression in the assay with Plasmodium falciparum [11] came out at 99%; in the assay with Plasmodium falciparum [12], 100%; in the assay with Plasmodium falciparum [13] it was 73%. Besides, the FIC in assay [1] came to 0.62; with Plasmodium falciparum [2] it was 0.26; in the assay with Plasmodium falciparum [3], 0.23; in [4], 0.52.

`c1ccc(CN(CCCCN2c3ccccc3CCc3ccccc32)Cc2ccccc2)cc1`: the Suppression in the assay on Plasmodium falciparum [5] amounted to 13%; in the assay with Plasmodium falciparum [6], 11%; in the assay with Plasmodium falciparum [7], 22%; with Plasmodium falciparum [8], 6%; with Plasmodium falciparum [9] it was 14%; with Plasmodium falciparum [10] it was 19%. The Suppression came to 8% in the assay on Plasmodium falciparum [11], 13% in the assay with Plasmodium falciparum [12] and 17% in the assay with Plasmodium falciparum [13].

Take `CCN(CC)CCCCN1c2ccccc2CCc2ccccc21`: the Suppression with Plasmodium falciparum [5] is 100%; with Plasmodium falciparum [6], 62%; in the assay with Plasmodium falciparum [7], 95%; in the assay with Plasmodium falciparum [8], 99%; in the assay on Plasmodium falciparum [9], 64%; with Plasmodium falciparum [10], 100%. Moreover, the Suppression in the assay on Plasmodium falciparum [11] was 100%; with Plasmodium falciparum [12], 100%; in the assay with Plasmodium falciparum [13], 95%. Also, the FIC in [1] worked out at 0.57; in the assay with Plasmodium falciparum [2] it was 0.41; with Plasmodium falciparum [3] it was 0.39; in assay [4], 0.57.

Regarding `CN(C)CCCCN1c2ccccc2Sc2ccccc21`, the Suppression with Plasmodium falciparum [5] is on record as 92%; in the assay with Plasmodium falciparum [6] it was 17%; in the assay with Plasmodium falciparum [7], 31%; with Plasmodium falciparum [8], 30%; with Plasmodium falciparum [9] it was 2%; in the assay on Plasmodium falciparum [10], 92%. Moreover, the Suppression in the assay on Plasmodium falciparum [11] was found to be 97%; in the assay on Plasmodium falciparum [12], 100%; in the assay with Plasmodium falciparum [13], 27%. For the same compound, the figures for the FIC (with Plasmodium falciparum [14]; in the assay with Plasmodium falciparum [15]; in assay [16]) were 0.28, 0.23 and 0.51, respectively.

As to `CN1CCN(CCCCN2c3ccccc3CCc3ccccc32)CC1`, the FIC came out at 0.54 in the assay with Plasmodium falciparum [2], 0.52 with Plasmodium falciparum [3] and 0.66 in [4].

For `c1ccc2c(c1)Sc1ccccc1N2CCCCN1CCCC1`, the Suppression in the assay with Plasmodium falciparum [5] came to 96%; in the assay on Plasmodium falciparum [6], 38%; with Plasmodium falciparum [7] it was 67%; with Plasmodium falciparum [8], 99%; with Plasmodium falciparum [9], 33%; with Plasmodium falciparum [10], 95%. In addition, the Suppression in the assay with Plasmodium falciparum [11] is recorded as 99%; in the assay with Plasmodium falciparum [12], 100%; in the assay with Plasmodium falciparum [13], 70%. The FIC in assay [1] was found to be 0.5; with Plasmodium falciparum [2], 0.25; with Plasmodium falciparum [3], 0.21; in assay [4], 0.51.

For `c1ccc2c(c1)Sc1ccccc1N2CCCCN1CCCCC1`, the FIC in [1] is 0.83; in the assay with Plasmodium falciparum [2] it was 0.52; in the assay on Plasmodium falciparum [3] it was 0.49; in assay [4], 0.68.

For the compound `c1ccc2c(c1)CCc1ccccc1N2CCCCN1CCCCC1`, the FIC in [1] is reported as 0.73; in the assay with Plasmodium falciparum [2], 0.54; in the assay on Plasmodium falciparum [3] it was 0.45; in [4] it was 0.36.

On to `c1ccc2c(c1)CCc1ccccc1N2CCCCN1CCOCC1`, for which the FIC in [1] turned out to be 0.78; in the assay with Plasmodium falciparum [2], 0.54; with Plasmodium falciparum [3] it was 0.31; in assay [4], 0.89.

With `c1ccc2c(c1)CCc1ccccc1N2CCCCCN1CCCC1`, the FIC is on record as 0.59 in assay [1], 0.55 in the assay with Plasmodium falciparum [2], 0.48 in the assay on Plasmodium falciparum [3] and 0.37 in assay [4].

As to `CN1CCN(CCCCN2c3ccccc3Sc3ccccc32)CC1`, the FIC in [1] is reported as 0.98; in the assay on Plasmodium falciparum [2], 0.48; in the assay with Plasmodium falciparum [3] it was 0.4; in assay [4], 0.49.

In the case of `CCN(CC)CCCCN1c2ccccc2C=Cc2ccccc21`, the FIC in assay [1] is on record as 0.6; in the assay with Plasmodium falciparum [2], 0.33; in the assay with Plasmodium falciparum [3], 0.53; in [4] it was 0.39.

In the case of `C1=Cc2ccccc2N(CCCCN2CCCC2)c2ccccc21`, the FIC in assay [1] is 0.74; in the assay with Plasmodium falciparum [2] it was 0.49; in the assay on Plasmodium falciparum [3] it was 0.33; in assay [4] it was 0.59.

`c1ccc2c(c1)CCc1ccccc1N2CCCCN1CCCC1`: the Suppression in the assay on Plasmodium falciparum [5] is listed as 100%; in the assay on Plasmodium falciparum [6], 58%; in the assay with Plasmodium falciparum [7], 96%; in the assay with Plasmodium falciparum [8], 99%; with Plasmodium falciparum [9] it was 64%; in the assay on Plasmodium falciparum [10], 100%. For the same compound, the Suppression in the assay on Plasmodium falciparum [11] turned out to be 100%; in the assay with Plasmodium falciparum [12], 100%; with Plasmodium falciparum [13] it was 98%. The FIC in [1] was determined as 0.66; with Plasmodium falciparum [2] it was 0.42; in the assay with Plasmodium falciparum [3] it was 0.32; in assay [4], 0.51.

In the case of `CCN(CC)CCCCCN1c2ccccc2CCc2ccccc21`, the FIC was 0.82 in assay [1], 0.48 in the assay on Plasmodium falciparum [2], 0.44 in the assay with Plasmodium falciparum [3] and 0.36 in [4].

Take `c1ccc2c(c1)CCc1ccccc1N2CCCCCCN1CCCC1`: the FIC was found to be 0.92 in [1], 0.54 with Plasmodium falciparum [2], 0.57 with Plasmodium falciparum [3] and 0.6 in assay [4].

In the case of `c1ccc(CN(CCCCN2c3ccccc3Sc3ccccc32)Cc2ccccc2)cc1`, the Suppression came to 22% in the assay with Plasmodium falciparum [5]; 7% in the assay on Plasmodium falciparum [6]; 3% in the assay on Plasmodium falciparum [7]; 12% with Plasmodium falciparum [8]; 0% in the assay with Plasmodium falciparum [9]; 9% in the assay on Plasmodium falciparum [10]. Moreover, the Suppression is 16% with Plasmodium falciparum [11], 25% with Plasmodium falciparum [12] and 10% in the assay on Plasmodium falciparum [13].

With `COc1ccc(CCN(C)CCCC(C#N)(c2ccc(OC)c(OC)c2)C(C)C)cc1OC` (centres undefined) [VERAPAMIL], the FIC is 0.61 in [17], 0.63 in assay [16] and 0.51 in the assay with Plasmodium falciparum [3].
